In one assay the test system is A549. Description: Cytotoxicity against human A549 cells by SRB method. Type of assay: functional, cell-based. Summed up:
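In vitro growth inhibition of A-549 human lung carcinoma cells, read by sulforhodamine B staining; pseudolaric acid B served as positive control.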

Another assay relates to P388. Nature of the assay: Cytotoxicity against murine P388 cells by MTT method. As to conditions: Mus musculus. The format is functional, cell-based. Summed up:
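In vitro growth inhibition of P-388 murine leukemia cells, read by MTT reduction; pseudolaric acid B served as positive control.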
(Formazan colour is commonly taken as a measure of viable cells.)

Turning to `CC[C@H]1C[C@@H]2C[C@H]3c4[nH]c5cc([C@@H]6C[C@H]7C(C(=O)OC)[C@@H](Cc8c6[nH]c6ccccc86)N(C)C[C@H]7CC)c(OC)cc5c4CCN(C2)[C@@H]13` (stereo partly specified), the IC50 worked out at 1100 nM in the assay with A549 and 840 nM in the assay on P388. The matching figures for `C/C=C1/CN(C)[C@@H]2Cc3c([nH]c4ccccc34)[C@H](c3cc4[nH]c5c(c4cc3OC)CCN3C[C@@H]4C[C@H](CC)[C@H]3[C@H]5C4)C[C@H]1C2C(=O)OC` (stereo partly specified): 520 nM and 110 nM. Consider `CC[C@H]1C[C@@H]2C[C@H]3c4[nH]c5cc([C@@H]6C[C@H]7C(C(=O)OC)[C@@H](Cc8c6[nH]c6ccccc86)N(C)C[C@H]7CC)ccc5c4CCN(C2)[C@@H]13` (stereo partly specified), for which the figures for the half-maximal inhibitory concentration (IC50) in the assay on A549 and with P388 were 260 nM and 430 nM, respectively.

As for `CC[C@@]12C=CCN3CC[C@]4(C(=C(C(=O)OC)C1)Nc1cc5c(cc14)[C@H]1[C@@H](O5)[C@H](O)[C@]4(CC)CC(C(=O)OC)=C5Nc6c(cc(O)c(OC)c6OC)[C@@]56CCN1[C@H]46)[C@H]32` [CONOPHYLLIDINE], the figures for the half-maximal inhibitory concentration (IC50) in the assay with A549 and with P388 were 44 nM and 25 nM, respectively. The corresponding values for `CC[C@H]1C[C@H]2CN3CCc4c([nH]c5cc([C@@H]6C[C@H]7C(C(=O)OC)[C@@H](Cc8c6[nH]c6ccccc86)N(C)C[C@H]7CC)c(OC)cc45)[C@](C(=O)OC)(C2)[C@H]13` (stereo partly specified) [ERVADIVARICATINE B] are 430 nM and 360 nM. In turn, `COC(=O)C1=CC[C@@]23CC[C@@H]([C@@](C)(/C=C/C=C(\C)C(=O)O)OC2=O)[C@@]3(OC(C)=O)CC1` [PSEUDOLARIC ACID B] registered a concentration for half-maximal inhibition (IC50) in the assay with P388 of 3700 nM.

The IC50 is the point on the concentration scale where inhibition reaches its midpoint.

(Values after ChEMBL document CHEMBL1139212, “Indole alkaloids from three species of the Ervatamia genus: E. officinalis, E. divaricata, and E. divaricata Gouyahua” (J Nat Prod, 2007).)
